{"data": "Experimental data from different studies", "PSMB8": "Proteasome subunit beta type-8 (PSMB8, Homo sapiens, UniProt P28062)", "GCGR": "Glucagon receptor (GCGR, Homo sapiens, UniProt P47871)", "Mc1r": "Melanocyte-stimulating hormone receptor (Mc1r, Mus musculus, UniProt Q01727)", "note": "Compare with care: the assays were run in different laboratories."}
{"SMILES": "CC(C)C[C@H](NC(=O)[C@H](Cc1ccccc1)N=[N+]=[N-])C(=O)N[C@@H](CC(F)(F)F)C(=O)N[C@H](/C=C/S(C)(=O)=O)Cc1ccc(CN)cc1", "target": "PSMB8", "assay": "enzyme activity, inhibitor", "setting": "lysate", "quantity": "IC50", "value": "1830 nM"}
{"SMILES": "N#Cc1ccc(COc2cccc(C3CCN(Cc4nc5ccc(C(=O)O)cc5n4C[C@@H]4CCO4)CC3)n2)c(F)c1", "target": "GCGR", "assay": "cAMP, agonist", "quantity": "EC50", "value": "> 20000 nM"}
{"SMILES": "N=C(N)NCCC[C@H](NC(=O)[C@H](CC(=O)O)NC(=O)[C@H](Cc1c[nH]c2ccccc12)NC(=O)[C@H](CCCNC(=N)N)NC(=O)[C@H](Cc1ccccc1)NC(=O)[C@H](Cc1c[nH]cn1)NC(=O)CN)C(=O)N[C@@H](Cc1ccccc1)C(=O)NCC(=O)O", "target": "Mc1r", "assay": "reporter gene, agonist", "quantity": "EC50", "value": "7860 nM"}
{"SMILES": "Cc1ncc(C(=O)N[C@@H](CCC2CCCCC2)C(=O)N[C@@H](CC(C)C)C(=O)N[C@H](/C=C/S(C)(=O)=O)Cc2ccc(CN)cc2)s1", "target": "PSMB8", "assay": "enzyme activity, inhibitor", "setting": "lysate", "quantity": "IC50", "value": "410 nM"}
{"SMILES": "N=C(N)NCCC[C@H](N)C(=O)N[C@@H](Cc1ccccc1)C(=O)NCC(=O)O", "target": "Mc1r", "assay": "reporter gene, agonist", "quantity": "EC50", "value": "> 100000 nM"}
{"SMILES": "CC1=C(/C=C/C(C)=C/C=C/C(C)=C/C=O)C(C)(C)CCC1", "target": "Cellular retinoic acid-binding protein 2 (CRABP2, Homo sapiens, UniProt P29373, R133K/Y135F)", "assay": "binding, fluorescence", "quantity": "Kd", "value": "120 nM"}
{"SMILES": "Cc1ncc(C(=O)N[C@@H](CC(C)C)C(=O)N[C@@H](CC(C)C)C(=O)N[C@H](/C=C/S(C)(=O)=O)Cc2ccc(CN)cc2)s1", "target": "PSMB8", "assay": "enzyme activity, inhibitor", "setting": "lysate", "quantity": "IC50", "value": "> 10000 nM"}
{"SMILES": "CSCC[C@H](N)C(=O)NCC(=O)N[C@@H](Cc1c[nH]cn1)C(=O)N[C@@H](Cc1ccccc1)C(=O)N[C@@H](CCCNC(=N)N)C(=O)N[C@@H](Cc1c[nH]c2ccccc12)C(=O)N[C@@H](CC(=O)O)C(=O)N[C@@H](CCCNC(=N)N)C(=O)N[C@@H](Cc1ccccc1)C(=O)NCC(=O)O", "target": "Mc1r", "assay": "reporter gene, agonist", "quantity": "EC50", "value": "1590 nM"}
{"SMILES": "CC[C@H](C)[C@H](NC(=O)[C@H](CO)NC(=O)[C@H](Cc1ccc(O)cc1)NC(=O)[C@H](CC(=O)O)NC(=O)[C@H](CO)NC(=O)[C@@H](NC(=O)[C@H](Cc1ccccc1)NC(=O)[C@@H](NC(=O)CNC(=O)[C@H](CCC(=O)O)NC(=O)[C@H](C)NC(=O)[C@@H](N)Cc1ccc(O)cc1)[C@@H](C)O)[C@@H](C)CC)C(=O)N[C@@H](C)C(=O)N[C@@H](CCSC)C(=O)N[C@@H](CC(=O)O)C(=O)N[C@@H](CCCCN)C(=O)N[C@H](C(=O)N[C@@H](Cc1c[nH]cn1)C(=O)N[C@@H](CCC(N)=O)C(=O)N[C@@H](CCC(N)=O)C(=O)N[C@@H](CC(=O)O)C(=O)N[C@@H](Cc1ccccc1)C(=O)N[C@H](C(=O)N[C@@H](CC(N)=O)C(=O)N[C@@H](Cc1c[nH]c2ccccc12)C(=O)N[C@@H](CC(C)C)C(=O)N[C@@H](CC(C)C)C(=O)N[C@@H](C)C(=O)N[C@@H](CCC(N)=O)C(=O)N[C@@H](CCCCN)C(=O)NCC(=O)N[C@@H](CCCCN)C(=O)N[C@@H](CCCCN)C(=O)N[C@@H](CC(N)=O)C(=O)N[C@@H](CC(=O)O)C(=O)N[C@@H](Cc1c[nH]c2ccccc12)C(=O)N[C@@H](CCCCN)C(=O)N[C@@H](Cc1c[nH]cn1)C(=O)N[C@@H](CC(N)=O)C(=O)N[C@H](C(=O)N[C@H](C(=O)N[C@@H](CCC(N)=O)C(=O)O)[C@@H](C)O)[C@@H](C)CC)C(C)C)[C@@H](C)CC", "target": "GCGR", "assay": "reporter gene, agonist, luciferase", "quantity": "EC50", "value": "501 nM"}
{"SMILES": "CCCCN1CCC(COC(=O)c2ccc(N)c(OCF)c2)CC1", "target": "Muscarinic acetylcholine receptor M3 (CHRM3, Homo sapiens, UniProt P20309)", "assay": "cell-free assay, radioligand", "quantity": "Ki", "value": "1380 nM"}
{"SMILES": "Cc1ncc(C(=O)N[C@@H](CC(C)C)C(=O)N[C@@H](CC2CCCC3CCCCC32)C(=O)N[C@H](/C=C/S(C)(=O)=O)Cc2ccc(CN)cc2)s1 (some centres unmarked)", "target": "PSMB8", "assay": "enzyme activity, inhibitor", "setting": "lysate", "quantity": "IC50", "value": "> 10000 nM"}
{"SMILES": "CCOc1ccc2c(-c3cc(C)nc(Nc4cc(OC)cc(C(F)(F)F)c4)n3)cnn2n1", "target": "Dual specificity tyrosine-phosphorylation-regulated kinase 1A (DYRK1A, Homo sapiens, UniProt Q13627)", "assay": "enzyme activity, inhibitor", "quantity": "IC50", "value": "> 10000 nM"}
{"SMILES": "CN1CCN(c2ccc(Nc3ncc4cc(C#N)c(=O)n(C5CCCC5)c4n3)cc2)CC1", "target": "Dual specificity tyrosine-phosphorylation-regulated kinase 1B (DYRK1B, Homo sapiens, UniProt Q9Y463)", "assay": "enzyme activity, inhibitor", "quantity": "IC50", "value": "238 nM"}
{"SMILES": "CSCC[C@H](NC(=O)[C@@H](NC(=O)[C@@H](N)Cc1ccc(O)cc1)C(C)C)C(=O)NCC(=O)N[C@@H](Cc1c[nH]cn1)C(=O)N[C@@H](Cc1ccccc1)C(=O)N[C@@H](CCCNC(=N)N)C(=O)N[C@@H](Cc1c[nH]c2ccccc12)C(=O)N[C@@H](CC(=O)O)C(=O)O", "target": "Mc1r", "assay": "reporter gene, agonist", "quantity": "EC50", "value": "430 nM"}
